Reference: ChEMBL document CHEMBL1122803, “Folate antagonists. 22. Antimalarial and antibacterial effects of 2,4-diamino-6-quinazolinesulfonamides” (1984)

Test system: Plasmodium berghei
Assay: Antimalarial activity as survivor numbers at day 60 for drug-sensitive Plasmodium berghei infected mice (Mus musculus) after 72 hr
Assay type: functional
Procedure, shortened: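 Normal drug-sensitive P. berghei infection in mice. A single subcutaneous dose was given 72 h postinfection, dissolved or suspended in sesame or peanut oil. Groups were five animals (ten where indicated). Mice alive at 60 days postinfection were counted as "cured", without subinoculation confirmation. Toxic deaths on days 2–5 were recorded separately.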

Nc1nc(N)c2cc(S(=O)(=O)c3ccc4ccccc4c3)ccc2n1
survivors at day 60: 5
